Assay results as given in ChEMBL document CHEMBL3102806, “1,2,4-Triazole/oxime hybrids as new strategy for nitric oxide donors: Synthesis, anti-inflammatory, ulceroginicity and antiproliferative activities” (Eur J Med Chem, 2014).

What was measured:
T47D = assay: Growth inhibition of human T47D cells assessed as cell growth at 10^-5 M after 48 hrs by sulforhodamine B assay relative to control; assay type: functional; settings: read-out: Activity
Method in brief: (§1)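 NCI primary screen across about 60 human tumour cell lines. Single dose of 10^-5 M, cultures incubated 48 h, end point by sulforhodamine B protein staining read spectrophotometrically. Results are given as percent growth of treated cells relative to untreated control cells.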

MDA-MB-231 = assay: Growth inhibition of human MDA-MB-231 cells assessed as cell growth at 10^-5 M after 48 hrs by sulforhodamine B assay relative to control; assay type: functional; settings: MDA-MB-231, 48 h, read-out: Activity
Method in brief: (§2)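 NCI primary screen, one-dose format across about 60 human tumour cell lines. Single addition at 10^-5 M with 48 h incubation; SRB protein-binding dye end point read spectrophotometrically. Reported as percent growth of treated cells versus untreated controls.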

DU-145 = assay: Growth inhibition of human DU145 cells assessed as cell growth at 10^-5 M after 48 hrs by sulforhodamine B assay relative to control; assay type: functional; settings: DU-145, 48 h, read-out: Activity
Method in brief: (§3)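 NCI ~60 human tumour cell line screen. Single concentration of 10^-5 M added to cultures for 48 h. End point by sulforhodamine B protein staining read spectrophotometrically. Percent growth relative to untreated control cells.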

ACHN = assay: Growth inhibition of human ACHN cells assessed as cell growth at 10^-5 M after 48 hrs by sulforhodamine B assay relative to control; assay type: functional; settings: read-out: Activity; method in brief: as §3
[1] = Growth inhibition of human NCI-ADR-RES cells assessed as cell growth at 10^-5 M after 48 hrs by sulforhodamine B assay relative to control; assay type: functional; settings: read-out: Activity; method in brief: as §2
Malme-3M = assay: Growth inhibition of human MALME-3M cells assessed as cell growth at 10^-5 M after 48 hrs by sulforhodamine B assay relative to control; assay type: functional; settings: read-out: Activity; method in brief: as §2
LOX IMVI = assay: Growth inhibition of human LOXIMVI cells assessed as cell growth at 10^-5 M after 48 hrs by sulforhodamine B assay relative to control; assay type: functional; settings: read-out: Activity; method in brief: as §2
SF-295 = assay: Growth inhibition of human SF295 cells assessed as cell growth at 10^-5 M after 48 hrs by sulforhodamine B assay relative to control; assay type: functional; settings: SF-295, 48 h, read-out: Activity; method in brief: as §2
SF-268 = assay: Growth inhibition of human SF268 cells assessed as cell growth at 10^-5 M after 48 hrs by sulforhodamine B assay relative to control; assay type: functional; settings: SF-268, 48 h, read-out: Activity; method in brief: as §2
SW-620 = assay: Growth inhibition of human SW620 cells assessed as cell growth at 10^-5 M after 48 hrs by sulforhodamine B assay relative to control; assay type: functional; settings: SW-620, 48 h, read-out: Activity; method in brief: as §1
HT-29 = assay: Growth inhibition of human HT-29 cells assessed as cell growth at 10^-5 M after 48 hrs by sulforhodamine B assay relative to control; assay type: functional; settings: HT-29, 48 h, read-out: Activity; method in brief: as §3
HCT-15 = assay: Growth inhibition of human HCT15 cells assessed as cell growth at 10^-5 M after 48 hrs by sulforhodamine B assay relative to control; assay type: functional; settings: HCT-15, 48 h, read-out: Activity; method in brief: as §3
[2] = Induction of nitric oxide release in phosphate buffer at 10^-4 M at pH 7.4 after 2 hrs by Griess colorimetric method in presence of N-acetylcysteine; assay type: physicochemical; settings: pH 7.4, 2 h, 100 µM
Method in brief: (§4)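 Final drug concentration 10^-4 M, added from DMF into 1:1 50 mM phosphate buffer (pH 7.4)/MeOH containing 5 × 10^-4 M N-acetylcysteine, at 37 °C. Nitrite read with Griess reagent after 10 min at room temperature, absorbance at 546 nm. Calibration with sodium nitrite standards (10–80 nmol/ml). Reported as mol NO per mol, n = 4 reaction mixtures.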

[3] = Induction of nitric oxide release in phosphate buffer at 10^-4 M at pH 7.4 after 5 hrs by Griess colorimetric method in presence of N-acetylcysteine; assay type: physicochemical; settings: pH 7.4, 5 h, 100 µM; method in brief: as §4
Rattus norvegicus [4] = assay: Antiinflammatory activity in albino rat assessed as inhibition of carrageenan-induced paw edema at 0.28 mmol/kg, po administered 30 mins prior to carrageenan-challenge measured after 1 hr relative to control; assay type: functional
Method in brief: (§5)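 Male albino rats in groups of four were fasted 24 h with water allowed. Dosing was oral at 0.28 mmol/kg, suspended in 0.5% w/v CMC; controls got CMC alone. After 30 min, 0.1 ml of 1% carrageenan in saline went subplantar into the right hind paw and saline into the left. Paw thickness was read by caliper before and at 1–5 h. % inhibition = [(VR−VL)control−(VR−VL)treated]/(VR−VL)control ×100. Mean ± SEM, n = 4, one-way ANOVA vs control.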

Rattus norvegicus [5] = assay: Antiinflammatory activity in albino rat assessed as inhibition of carrageenan-induced paw edema at 0.28 mmol/kg, po administered 30 mins prior to carrageenan-challenge measured after 2 hrs relative to control; assay type: functional; method in brief: as §5
Rattus norvegicus [6] = assay: Antiinflammatory activity in albino rat assessed as inhibition of carrageenan-induced paw edema at 0.28 mmol/kg, po administered 30 mins prior to carrageenan-challenge measured after 3 hrs relative to control; assay type: functional; method in brief: as §5
Rattus norvegicus [7] = assay: Antiinflammatory activity in albino rat assessed as inhibition of carrageenan-induced paw edema at 0.28 mmol/kg, po administered 30 mins prior to carrageenan-challenge measured after 4 hrs relative to control; assay type: functional; method in brief: as §5
CCRF-CEM = assay: Growth inhibition of human CCRF-CEM cells assessed as cell growth at 10^-5 M after 48 hrs by sulforhodamine B assay relative to control; assay type: functional; settings: read-out: Activity; method in brief: as §3
HL-60(TB) = assay: Growth inhibition of human HL-60(TB) cells assessed as cell growth at 10^-5 M after 48 hrs by sulforhodamine B assay relative to control; assay type: functional; settings: HL-60, 48 h, read-out: Activity
Method in brief: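 NCI primary screen across about 60 human tumour cell lines. Single dose of 10^-5 M, 48 h incubation, sulforhodamine B protein-dye end point read spectrophotometrically. Reported as percent growth of treated cells versus untreated control cells.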

K562 = assay: Growth inhibition of human K562 cells assessed as cell growth at 10^-5 M after 48 hrs by sulforhodamine B assay relative to control; assay type: functional; settings: K562, 48 h, read-out: Activity; method in brief: as §3
NCI-H23 = assay: Growth inhibition of human NCI-H23 cells assessed as cell growth at 10^-5 M after 48 hrs by sulforhodamine B assay relative to control; assay type: functional; settings: NCI-H23, 48 h, read-out: Activity; method in brief: as §2
SR = assay: Growth inhibition of human SR cells assessed as cell growth at 10^-5 M after 48 hrs by sulforhodamine B assay relative to control; assay type: functional; settings: read-out: Activity; method in brief: as §1
MDA-MB-468 = assay: Growth inhibition of human MDA-MB-468 cells after 48 hrs by sulforhodamine B assay; assay type: functional; settings: MDA-MB-468, 48 h
Method in brief: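 NCI 60-cell-line panel (nine tumour subpanels), five-dose format: 10-fold dilutions from 10^-4 to 10^-8 M, 48 h continuous exposure, SRB protein stain. Percent growth at each level is derived from time-zero, untreated control and treated absorbances. GI50 is the concentration where [(Ti−Tz)/(C−Tz)]×100 = 50. Values outside the tested range are reported as above or below the limit.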

| Structure (SMILES) | growth at 10 µM (T47D) | growth at 10 µM (MDA-MB-231) | growth at 10 µM (DU-145) | growth at 10 µM (ACHN) | growth at 10 µM [1] | growth at 10 µM (Malme-3M) | growth at 10 µM (LOX IMVI) | growth at 10 µM (SF-295) | growth at 10 µM (SF-268) | growth at 10 µM (SW-620) | growth at 10 µM (HT-29) | growth at 10 µM (HCT-15) | Activity [2] | Activity [3] | inhibition in vivo at 280 µmol/kg (Rattus norvegicus [4]) | inhibition in vivo at 280 µmol/kg (Rattus norvegicus [5]) | inhibition in vivo at 280 µmol/kg (Rattus norvegicus [6]) | inhibition in vivo at 280 µmol/kg (Rattus norvegicus [7]) | growth at 10 µM (CCRF-CEM) | growth at 10 µM (HL-60(TB)) | other results |
| --- | --- | --- | --- | --- | --- | --- | --- | --- | --- | --- | --- | --- | --- | --- | --- | --- | --- | --- | --- | --- | --- |
| C/C(=N\O)c1ccc(NC(=O)CSc2nnc(-c3ccccc3)n2-c2ccccc2)cc1 | 92% | 20.9% | 67.9% | 85.7% | 39.3% | 91.8% | 82.9% | 52.6% | 92.2% | 99.8% | 73.3% | 84% | 0.15 mol/mol | 0.14 mol/mol | 50% | 52% | 63% | 67% | 92% | 90.4% | growth at 10 µM (K562): 95.8%; growth at 10 µM (NCI-H23): 76.6%; growth at 10 µM (SR): 106% |
| COc1ccc(-c2nnc(SCC(=O)Nc3ccc(/C(C)=N/O)cc3)n2-c2ccccc2)cc1OC | 68% | 47.9% | 88.3% | 75.5% | 90.6% | 61.8% | 80.1% | 39.1% | 30.6% | 115% | 91.2% | 98.6% | 0.2 mol/mol | 0.35 mol/mol | 57% | 63% | 77% | 79% | 98.5% | 77.3% | growth at 10 µM (K562): 105%; growth at 10 µM (NCI-H23): 68.8%; growth at 10 µM (SR): 95.4%; GI50 (MDA-MB-468): 16.4 µM; TGI (MDA-MB-468): > 100 µM; CC50 (MDA-MB-468; read-out: LC50 (the source's name)): > 100 µM |
